# Lmaj promast – reduces viability of Leishmania major promastigotes; 200,000 compounds, 9% hits; resazurin fluorescence viability; inhibition, % at 10 µM; AID 1063; in the data active = inhibition above about 50%;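 also: promastigotes grown with compound for 44 hours at 28 °C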
# PMI act hi M6P – PMI (human) activation, high substrate. P34949. coupled PMI enzyme assay, resazurin fluorescence, 20 min; stronger effect = higher value; 1 = untreated enzyme, 0 = substrate-free blank. activation factor at 20 µM. 190,000 compounds, 0.34% hits. AID 1216;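 active = activation factor of 2 or more at 20 µM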
# Target sequence (P34949 whole entry, looked up): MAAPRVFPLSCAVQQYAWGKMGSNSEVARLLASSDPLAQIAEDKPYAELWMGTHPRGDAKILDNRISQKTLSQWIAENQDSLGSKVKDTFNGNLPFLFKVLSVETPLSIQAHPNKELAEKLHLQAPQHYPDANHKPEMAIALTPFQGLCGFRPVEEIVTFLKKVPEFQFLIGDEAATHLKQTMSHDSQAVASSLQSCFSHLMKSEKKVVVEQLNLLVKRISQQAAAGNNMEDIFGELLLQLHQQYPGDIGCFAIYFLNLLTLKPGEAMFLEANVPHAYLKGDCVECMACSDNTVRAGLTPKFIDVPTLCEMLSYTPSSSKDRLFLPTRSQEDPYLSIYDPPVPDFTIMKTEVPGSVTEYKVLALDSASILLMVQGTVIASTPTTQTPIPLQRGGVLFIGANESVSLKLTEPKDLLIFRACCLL
#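 test system = human PMI in coupled enzyme assay | medium = HEPES-buffered pH 7.4 with magnesium and detergent | also added = 1.0 mM mannose-6-phosphate substrate with 0.22 mM NADP+ | compound = 20 µM single dose | times = 20 min incubation at room temperature | measured by = resorufin fluorescence (Ex 544/Em 590 nm) from resazurin via diaphorase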
# Rad51 HR inh – Rad51 (human) homologous recombination inhibition | Q06609 | hRad51 DNA strand exchange, fluorescence dequenching | inhibition, % at 10 µM | 200,000 compounds, 0.085% hits;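 active = inhibition above 40% at the single screening dose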;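 also: 0% = DMSO control wells and 100% = blanks with heterologous ssDNA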
#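 Test system – preformed human Rad51 ssDNA filaments · Reagent – Donor/quencher-labelled 47-bp dsDNA substrate · Incubation – 37 °C 15-min filament assembly, 30-min compound preincubation, 15-min exchange · Signal – FRET fluorescence dequenching, excitation 485 nm, emission 520 nm · Read-out – percent inhibition from fluorescence, normalised to plate control and blank means · Benchmarks – plate control and blank wells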
# PMI act – increases human mannose-6-phosphate isomerase activity. purified human PMI, coupled resazurin fluorescence, 20 min; stronger effect = higher value; 1 = vehicle control, 0 substrate-free wells. activation factor at 20 µM. 190,000 compounds, 0.005% hits;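 active = activation factor of 2 or more at 20 µM, relative to plate controls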
# WT yeast gro inh – growth inhibition of WT yeast, mitochondrial fusion screen. mitochondrial fusion phenotypic screen, WT strain. inhibition, % at 10 µM. 190,000 compounds, 2.1% hits. AID 1362; in the data active = inhibition above about 58%; tested in S. cerevisiae
# Calpain2 inh – inhibitors of pig calpain II | purified calpain II, fluorogenic peptide substrate, 30 min | inhibition, % at 16 µM | 220,000 compounds, 0.37% hits;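 active = inhibition above about 50%, limit read from the data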
# An asterisk follows results filed as active; i = inactive; · = no result given. In the library only some 9.8% were active in any assay of this set; here they are far more common.
SMILES,Lmaj promast,PMI act hi M6P,Rad51 HR inh,PMI act,WT yeast gro inh,Calpain2 inh
COc1cc2c(cc1OC)-c1c3c(cc4c1[C@@H](C2)N(C)CC4)OCO3,97*,0.6,2,1,-2,-34
O=Cc1cn(CCCOc2ccccc2)c2ccccc12,66*,0.8,4,0.9,3,18
CCCCn1c(=O)c(C(=O)Nc2cnccn2)c(O)c2ccccc21,52*,1,-1,0.9,9,-27
O=C(Nc1ccc2ccccc2c1)N1C[C@H]2C[C@@H](C1)c1cccc(=O)n1C2,·,·,·,·,·,19
C/C=C1\CN2[C@H]3C[C@@]45c6ccccc6N(C)[C@H]4[C@@H]2CC1C3[C@H]5O (stereo not given in full),·,·,2,·,·,·
COc1ccc(C2SCC(=O)Nc3c2c(C)nn3-c2ccccc2)cc1 (stereo not given),100*,1,11,1,10,-17
CCC(=O)OC1(Cc2ccc(CC)cc2)CC(C)N(C)CC1C (stereo not given),·,·,0,·,·,15
CCN1CCC(O)(c2ccccc2)C(C(=O)c2ccccc2)C1 (stereo not given),80*,·,-5,·,·,·
COc1ccc(CCNC(=O)c2c(N)n(CCN3CCOCC3)c3nc4ccccc4nc23)cc1OC,100*,1,22,1,-14,-187
FC(F)(F)c1ccc2c(c1)nnn2C1CCN(Cc2nnnn2Cc2ccccc2)CC1,-1,0.9,-3,0.8,11,14
CCOc1c(Cl)cc(CNCCc2c[nH]c3ccccc23)cc1OC,42,0.8,·,0.8,34,39
CC(NCc1ccc(Cl)c(Cl)c1)C(O)c1ccccc1 (stereo not given),91*,1,6,1,25,-22
CN1C(=O)N(C)C(=O)C2(Cc3c(nc4ccccn4c3=O)N3CCC(Cc4ccccc4)CC32)C1=O (stereo not given),·,1,·,1,·,·
Brc1ccc2c(c1)C(OC1CN3CCC1CC3)c1ccccc1CS2 (stereo not given),100*,1,8,1,82*,-23
C=C(COC(C)=O)CC1CC(O)[C@]2(C)OC3CC4OC5C[C@]6(C)O[C@]7(C)CCC8OC9C[C@]%10(C)OC%11C(C)=CC(=O)OC%11CC%10OC9C[C@@H](C)C8OC7CC6O[C@]5(C)C/C=C\C4OC3CC2O1 (stereo not given in full),·,·,-8,·,·,-74
Cc1ccc(CN2CCCC(C(=O)c3sccc3C)C2)o1 (stereo not given),15,1.1,·,1,12,12
Nc1c(C(=O)NCc2ccco2)c2nc3ccccc3nc2n1CCN1CCOCC1,7,1.1,0,1.1,-3,i
O=C(Cc1ccccc1)N1CCN(Cc2cccc(Br)c2)CC1,·,·,·,·,·,5
CCOc1ccc(N2C(=O)NC(=O)/C(=C\c3cc(OC)c(OC)cc3[N+](=O)[O-])C2=O)cc1,56*,0.6,-6,0.9,8,18
CN(C)c1ccc(CN2CC=C(c3ccc(F)cc3)CC2)cc1,96*,1,8,1,22,26
Cc1[nH]c2c(Cl)cccc2c1CCN,56*,0.8,2,0.8,·,·
C/C1=C\[C@@H](C)C/C=C/[C@H]2[C@@H]3O[C@]3(C)[C@@H](C)[C@H]3[C@H](Cc4c[nH]c5ccccc45)NC(=O)[C@]32C(=O)/C=C/C(=O)[C@@H]1O,-2,0.8,7,1,71*,11
COc1ccc(C(=O)C2CCCN(Cc3cnc(C)s3)C2)cc1OC (stereo not given),81*,0.9,·,0.9,-9,3
CCOC(=O)c1c(NC(NC(=O)CF)C(Cl)(Cl)Cl)sc2c1CCCC2 (stereo not given),6,0.9,-6,0.9,69*,5
C=C(CO)CC1CC(O)[C@]2(C)OC3CC4OC5C[C@]6(C)O[C@]7(C)CCC8OC9C[C@]%10(C)OC%11C(C)=CC(=O)OC%11CC%10OC9C[C@@H](C)C8OC7CC6O[C@]5(C)C/C=C\C4OC3CC2O1 (stereo not given in full),56*,0.9,-5,0.8,11,-70
SMILES,Lmaj promast,PMI act hi M6P,Rad51 HR inh,PMI act,WT yeast gro inh,Calpain2 inh
Cc1c(C(c2ccc(Cl)cc2Cl)c2c(O)c3ccccc3oc2=O)c(=O)n(-c2ccccc2)n1C (stereo not given),-12,1.1,5,1,75*,11
Cn1c(O)c(/C=N/c2ncccn2)c(=O)n(C)c1=O,78*,1.1,-1,1,18,-3
COC(=O)CNC(=O)c1cn(CCC#N)nc1-c1ccc(F)cc1,-5,1,-4,1,-10,-23
C/C(=N\N1CCCCCC1)c1c(O)n(C2CCCCC2)c(=O)[nH]c1=O,·,·,6,·,·,11
Cc1ccnc(-n2c(C)cc(C=C3C(=O)N(C)C(=S)N(C)C3=O)c2C)c1,51*,0.6,8,0.8,-3,-85
COC(=O)C1=C(c2cc3ccccc3s2)C[C@@H]2CC[C@H]1N2C(=O)NCCS(C)=O (stereo not given in full),·,·,9,·,·,·
Cc1ccc(OP(N)(=O)Oc2ccc(C)cc2)cc1,0,1.1,1,1.1,-9,27
CCCCCCCSc1cc(OC)c(CCNC)cc1OC,100*,1.1,1,1.1,94*,-4
CCCCCc1cc(O)c2c3c(c(=O)oc2c1)CN(C)CC3,99*,1,-17,0.9,49,-151
CC(C)(C)C(O)C(Oc1ccc(Cl)cc1)n1cncn1 (stereo not given),82*,0.9,-1,0.8,-61,8
CC1CCN2c3nc4ccccn4c(=O)c3CC3(C(=O)N(C)C(=O)N(C)C3=O)C2C1 (stereo not given),0,0.9,11,0.9,-6,-49
CNC(C(=O)c1ccccc1)C(OC)c1cccc([N+](=O)[O-])c1 (stereo not given),·,·,1,·,·,-6
N#Cc1ccc(OCC(=O)N2CCN(Cc3ccc4c(c3)OCO4)CC2)cc1,76*,1,5,1,-4,-20
OC(Cc1ccccc1)(c1ccccc1)C1CN2CCC1CC2 (stereo not given),92*,1,-1,1,-4,-6
COc1cc(/C=C/C(=O)c2c(O)n(CCc3ccccc3)c(=O)[nH]c2=O)ccc1O,89*,1.1,-34,1,6,-68
O=C(Cc1ccc(Br)cc1)N1CCN(Cc2ccccc2)CC1,87*,1.1,0,1,3,-18
Nc1ccc(C2(c3ccc(N)cc3)CCCCC2)cc1,12,0.8,-8,1,26,1
O=C(c1ccc(Cl)cc1)C1CCCN(C2CCSCC2)C1 (stereo not given),91*,1,0,1,-6,-16
O=C1NC(=S)N(c2ccccc2)C(=O)C1C(c1ccncc1)C1C(=O)NC(=S)N(c2ccccc2)C1=O (stereo not given),-7,1.3,-10,1.4,0,3
CNC(C(=O)c1ccccc1)C(OC)c1ccccc1 (stereo not given),-2,1.2,-3,1.2,80*,5
CCOC(=O)C1CCN(/C=C2/C(=O)NC(=S)N(c3ccccc3F)C2=O)CC1,55*,1,-4,1,-13,23
Cn1c(O)c(C=NCc2cccs2)c(=O)n(C)c1=O,-4,1.1,-5,1,1,32
CC(=O)Nc1ccc(OC(=O)N2CCCCC2)cc1,-6,1,2,1,2,-4

# Screening results: PubChem, several laboratories
